# In ChEMBL document CHEMBL3808289, “Discovery of a Selective Series of Inhibitors of Plasmodium falciparum HDACs” (ACS Med Chem Lett, 2016):
# pEC50, pIC50: −log10 of the molar value. Calls of active or inactive are those of the source. The calls are words filed in the database; no cut-off is given here.
# Legend:
# Plasmodium falciparum = test: Antimalarial activity against Plasmodium falciparum 3D7 infected human erythrocytes assessed as parasite growth inhibition after 72 hrs by spectrophotometry; format: functional, organism-based; settings: 3D7, 72 h
# Summary of the method: (§1)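 Cell-based read-outs (parasite growth in erythrocytes; class I HDAC activity in HeLa) were run with multiple repetitions of each assay to limit variability.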
# [1] = Inhibition of class 1 histone deacetylase in human HeLa cells using FLUOR DE LYS as fluorescent substrate after 4 hrs by spectrophotometry; format: cell-based; summary of the method: as §1
# Histone deacetylase 1 = Histone deacetylase 1 (Homo sapiens, UniProt Q13547); test: Inhibition of recombinant human His-tagged HDAC1 expressed in insect cells preincubated for 10 mins followed by addition of FLUOR DE LYS as fluorescent substrate measured after 1 hr by spectrophotometry
# HDAC1 = test: Selectivity index, ratio of IC50 for HDAC1 in human HeLa cells to EC50 for Plasmodium falciparum 3D7 infected human erythrocytes; format: toxicity, cell-based; settings: read-out: Ratio IC50/EC50
# [2] = test system: Plasmodium falciparum 3D7; test: Inhibition of recombinant Plasmodium falciparum 3D7 Flag-tagged HDAC1 Y301H mutant assessed as loss of enzyme activity
# Summary of the method: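 The Y301H mutant is a putative catalytic-site mutant of PfHDAC1. It was expressed as a Flag-fusion in insect or mammalian cells and purified on anti-Flag affinity gel. Deacetylase activity was measured in vitro with fluorogenic substrates, alongside wild-type PfHDAC1.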
# [3] = Oral bioavailability in NMRI mouse at 10 mg/kg; format: ADME, organism-based; settings: in vivo
# [4] = Clearance in NMRI mouse plasma; format: ADME, organism-based
# Plasma = test: Drug uptake in NMRI mouse plasma at 10 mg/kg, po; format: ADME, organism-based; settings: in vivo
# [5] = Clearance in NMRI mouse plasma 2 mg/kg, iv by LC-MS/MS analysis; format: ADME, organism-based
# Chain of Histone deacetylase 1 (Q13547 whole entry): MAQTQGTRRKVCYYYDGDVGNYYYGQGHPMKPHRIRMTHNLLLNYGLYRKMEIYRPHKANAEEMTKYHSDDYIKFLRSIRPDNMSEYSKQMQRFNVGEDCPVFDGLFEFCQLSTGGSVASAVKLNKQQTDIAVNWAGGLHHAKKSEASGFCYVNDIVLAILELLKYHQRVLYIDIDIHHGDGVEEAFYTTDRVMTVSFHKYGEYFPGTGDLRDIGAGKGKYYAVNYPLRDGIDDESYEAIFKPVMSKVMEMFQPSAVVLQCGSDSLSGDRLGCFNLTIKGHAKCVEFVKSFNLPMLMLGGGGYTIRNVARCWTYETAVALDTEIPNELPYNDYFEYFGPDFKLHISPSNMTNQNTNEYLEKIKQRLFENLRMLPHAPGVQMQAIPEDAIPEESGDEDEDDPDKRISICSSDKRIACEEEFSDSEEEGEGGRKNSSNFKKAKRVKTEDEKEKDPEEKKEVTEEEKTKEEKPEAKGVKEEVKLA
SMILES,pIC50 [1],pIC50 (Histone deacetylase 1),bioavailability [3] [%],pEC50 (Plasmodium falciparum),selectivity ratio (HDAC1),inhibition [2],clearance [4] [mL/min/kg],Drug uptake (Plasma),clearance [5] [mL/min/kg]
CCC(=O)CCCCC[C@H](NC(=O)C1CN(C)C1)c1ncc(-c2cc3ccccc3nc2OC)[nH]1,–,–,–,–,–,inactive,–,–,–
CNC(=O)CCCCC[C@H](NC(=O)c1cncs1)c1ncc(-c2ccc(-c3cscn3)cc2)[nH]1,5.09,5.67,–,6.24,14,–,–,–,–
CNC(=O)CCCCC[C@H](NC(=O)c1cncs1)c1ncc(-c2ccc(-c3ccccc3)cc2)[nH]1,< 4.60,< 5.30,–,5.12,> 3.3,–,–,–,–
CCC(=O)CCCCC[C@H](NC(=O)C12CCN(CC1)CC2)c1ncc(-c2ccc3ccccc3c2)[nH]1,7.03,8.85,–,7.42,2.5,–,–,–,–
CNC(=O)CCCCC[C@H](NC(=O)c1cncs1)c1ncc(-c2cc3ccccc3nc2OC)[nH]1,6.05,–,10,6.24,–,–,–,–,–
CNC(=O)CCCCC[C@H](NC(=O)c1cncs1)c1ncc(-c2cc3ccccc3[nH]c2=O)[nH]1,< 4.60,< 5.60,–,6.30,> 54,–,–,–,–
CNC(=O)CCCCC[C@H](NC(=O)Cn1ccnn1)c1ncc(-c2cc3ccccc3nc2OC)[nH]1,5.18,5.75,20,5.75,3.8,–,–,–,–
CNC(=O)CCCCC[C@H](NC(=O)c1cncs1)c1ncc(-c2cccc3cccnc23)[nH]1,< 4.60,< 5.60,–,5.08,> 3,–,–,–,–
CNC(=O)CCCCC[C@H](NC(=O)c1cncs1)c1ncc(-c2ccc3[nH]nnc3c2)[nH]1,< 4.60,< 5.30,–,5.00,> 2.5,–,–,–,–
CNC(=O)CCCCC[C@H](NC(=O)C12CCN(CC1)CC2)c1ncc(-c2ccc3ccccc3c2)[nH]1,5.42,6.47,–,6.51,12,–,60,Not Active,–
CNC(=O)CCCCC[C@H](NC(=O)c1cncs1)c1ncc(-c2ccc3ccccc3c2C)[nH]1,< 4.60,4.62,–,4.62,> 1,–,–,–,–
CNC(=O)CCCCC[C@H](NC(=O)c1cncs1)c1ncc(-c2ccc(-n3cccn3)cc2)[nH]1,4.69,5.60,–,6.05,23,–,–,–,–
CNC(=O)CCCCC[C@H](NC(=O)C12CCN(CC1)CC2)c1ncc(-c2cc3ccccc3nc2OC)[nH]1,5.61,6.60,–,6.28,4.7,–,–,Not Active,10

# Now from value to compound, other results behind:
pIC50 [1],pIC50 (Histone deacetylase 1),bioavailability [3] [%],SMILES,pEC50 (Plasmodium falciparum),selectivity ratio (HDAC1),inhibition [2],clearance [4] [mL/min/kg],Drug uptake (Plasma),clearance [5] [mL/min/kg]
5.86,6.41,–,CNC(=O)CCCCC[C@H](NC(=O)c1cncs1)c1ncc(-c2ccc3cc(OC)ncc3c2)[nH]1,7.00,14,–,–,–,–
5.12,5.67,–,CNC(=O)CCCCC[C@H](NC(=O)c1cncs1)c1ncc(-c2ccc3[nH]ncc3c2)[nH]1,6.20,12,–,–,–,–
5.32,6.22,–,CNC(=O)CCCCC[C@H](NC(=O)c1cncs1)c1ncc(-c2ccc3ccncc3c2)[nH]1,6.57,18,–,–,–,–
5.69,6.54,–,CNC(=O)CCCCC[C@H](NC(=O)c1cncs1)c1ncc(-c2ccc3cc(C(F)(F)F)ncc3c2)[nH]1,7.00,20,–,–,–,–
4.70,5.58,–,CNC(=O)CCCCC[C@H](NC(=O)c1cncs1)c1ncc(-c2ccc3ccnc(OC)c3c2)[nH]1,5.31,4.1,–,–,–,–
5.20,5.89,–,CNC(=O)CCCCC[C@H](NC(=O)c1cncs1)c1ncc(-c2ccc3[nH]ccc3c2)[nH]1,6.48,19,–,–,–,–
5.77,6.49,–,CNC(=O)CCCCC[C@H](NC(=O)c1cncs1)c1ncc(-c2ccc3ccccc3c2)[nH]1,6.52,5.7,–,–,–,–
< 4.60,< 5.30,–,CNC(=O)CCCCC[C@H](NC(=O)c1cncs1)c1ncc(-c2ccc3cccnc3c2)[nH]1,5.42,> 6.6,–,–,–,–
< 4.60,< 5.60,–,CNC(=O)CCCCC[C@H](NC(=O)c1cncs1)c1ncc(-c2ccc3[nH]cnc3c2)[nH]1,4.92,> 2.1,–,–,–,–
